25 molecules from ChEMBL document CHEMBL1125769 (J Med Chem, 1991) can be followed below.

Molecules are shown by their SMILES. Numbered stars: 1 amine (or outer) side, 2 acyl side, 3 side chain; on linkers, the order of the positions; unused ones are H or OH. Square brackets hold non-standard residues; d marks the D form. Peptide text beside a SMILES is read from it. X2 = O=C([C@H]1C[S+]([O-])CN1[*:1])[*:2]; Thz(5,5-Me2) = CC1(C)SCN[C@@H]1C(=O)O; Pen = CC(C)(S)[C@H](N)C(=O)O; NMeA = CN[C@@H](C)C(=O)O; Ac5c = NC1(C(=O)O)CCCC1; Aib = CC(C)(N)C(=O)O; Sar = CNCC(=O)O

In one assay the target is T1, Angiotensin II receptor (Rattus norvegicus, UniProt P29089+P25095+P35351).
T1 sequence (P29089 whole entry): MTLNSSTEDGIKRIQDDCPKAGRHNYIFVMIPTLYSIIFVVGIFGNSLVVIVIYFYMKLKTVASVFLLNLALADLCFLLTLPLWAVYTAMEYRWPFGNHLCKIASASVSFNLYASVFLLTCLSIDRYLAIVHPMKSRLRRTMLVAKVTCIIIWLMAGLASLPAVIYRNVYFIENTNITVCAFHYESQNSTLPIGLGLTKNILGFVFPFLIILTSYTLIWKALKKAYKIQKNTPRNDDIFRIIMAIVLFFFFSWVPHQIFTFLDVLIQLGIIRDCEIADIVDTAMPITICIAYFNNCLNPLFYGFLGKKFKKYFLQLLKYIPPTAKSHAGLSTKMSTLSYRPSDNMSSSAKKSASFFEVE
T1 sequence (P25095 whole entry): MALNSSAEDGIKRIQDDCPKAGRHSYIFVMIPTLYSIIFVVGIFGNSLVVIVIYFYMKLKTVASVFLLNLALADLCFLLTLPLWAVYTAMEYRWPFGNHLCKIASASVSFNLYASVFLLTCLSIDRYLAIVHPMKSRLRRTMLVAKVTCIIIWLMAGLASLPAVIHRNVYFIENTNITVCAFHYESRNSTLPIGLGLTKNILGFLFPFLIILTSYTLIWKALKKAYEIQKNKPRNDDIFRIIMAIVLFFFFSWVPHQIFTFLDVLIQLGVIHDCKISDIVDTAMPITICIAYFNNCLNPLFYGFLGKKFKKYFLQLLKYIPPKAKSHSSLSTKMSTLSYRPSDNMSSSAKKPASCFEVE
T1 sequence (P35351 whole entry): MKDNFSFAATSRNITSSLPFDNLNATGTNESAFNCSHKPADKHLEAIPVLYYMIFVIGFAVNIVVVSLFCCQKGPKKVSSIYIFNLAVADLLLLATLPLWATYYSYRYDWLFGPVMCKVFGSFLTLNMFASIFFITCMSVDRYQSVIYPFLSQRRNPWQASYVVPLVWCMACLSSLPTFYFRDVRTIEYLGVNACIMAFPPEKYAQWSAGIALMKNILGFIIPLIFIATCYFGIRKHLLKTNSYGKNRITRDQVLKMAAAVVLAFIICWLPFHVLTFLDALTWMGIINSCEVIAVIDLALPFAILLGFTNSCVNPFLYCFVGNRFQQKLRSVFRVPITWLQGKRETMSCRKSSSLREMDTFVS
The experiment in a line: In vitro antagonist activity (ANG II like) expressed as percent activity relative to ANG II in rabbit aorta strip assay. It is filed as functional, tissue-based.

Assay [1] deals with T2, Angiotensin II receptor (Rattus norvegicus) (UniProt P29089+P25095+P35351). In words: In vivo antagonist activity (ANG II like) expressed by blood pressure increase (mHg) produced by […] iv injection of compound in rats. It is filed as functional, organism-based. The gist of the method:
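Rat blood pressure assay after Regoli et al.; residual ANG II-like activity read as mmHg rise in blood pressure following a one microgram intravenous bolus of compound; n = 5.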

In assay [2] the target is T2, Angiotensin II receptor (Rattus norvegicus). In words: In vitro agonist activity relative to angiotensin II measured in rabbit aorta strip assay. It is filed as functional, tissue-based.

In general, pA2 refers to the negative logarithm of the molar antagonist concentration that doubles the agonist concentration needed for the same response. `CNCC(=O)N[C@@H](CCCN=C(N)N)C(=O)N[C@H](C(=O)N[C@@H](Cc1ccc(O)cc1)C(=O)N1CSC(C)(C)[C@H]1C(=O)N[C@@H](Cc1c[nH]cn1)C(=O)N1CCC[C@H]1C(=O)N[C@H](Cc1ccccc1)C(=O)O)C(C)C` gave a pA2 at Angiotensin II receptor of 7.5.
`CC[C@H](C)[C@H](NC(=O)[C@H](Cc1ccc(O)cc1)NC(=O)[C@@H](NC(=O)[C@H](CCCN=C(N)N)NC(=O)CNC)C(C)C)C(=O)N[C@@H](Cc1c[nH]cn1)C(=O)N1CCC[C@H]1C(=O)N[C@H](Cc1ccccc1)C(=O)O` returned an ID50 (ng min-1 rat-1) in assay [1] of 12.5. In addition, the Activity in assay [2] was determined as 0%. Moreover, the pA2 on Angiotensin II receptor was determined as 9.
Regarding `CC[C@H](C)[C@H](NC(=O)[C@@H]1CSCN1C(=O)[C@H](Cc1c[nH]cn1)NC(=O)[C@@H](NC(=O)[C@H](Cc1ccc(O)cc1)NC(=O)[C@@H](NC(=O)[C@H](CCCN=C(N)N)NC(=O)CNC)C(C)C)[C@@H](C)CC)C(=O)O`, the pA2 at Angiotensin II receptor is recorded as 9.7.
`CC[C@H](C)[C@H](NC(=O)[C@H]1N(C(=O)[C@H](Cc2c[nH]cn2)NC(=O)[C@@H](NC(=O)[C@H](Cc2ccc(O)cc2)NC(=O)[C@@H](NC(=O)[C@H](CCCN=C(N)N)NC(=O)CNC)C(C)C)[C@@H](C)CC)CSC1(C)C)C(=O)O`: the pA2 at Angiotensin II receptor was 7.5.
The molecule `CC[C@H](C)[C@H](NC(=O)[C@@H]1CCCN1C(=O)[C@H](Cc1c[nH]cn1)NC(=O)[C@H]1N(C(=O)[C@H](Cc2ccc(O)cc2)NC(=O)[C@@H](NC(=O)[C@H](CCCN=C(N)N)NC(=O)CNC)C(C)C)CSC1(C)C)C(=O)O` yielded a pA2 on Angiotensin II receptor of 9.
Take `CC[C@H](C)[C@H](NC(=O)[C@@H]1CCCN1C(=O)[C@H](Cc1c[nH]cn1)NC(=O)[C@](C)(Cc1ccc(O)cc1)NC(=O)[C@H](Cc1ccc(O)cc1)NC(=O)[C@@H](NC(=O)[C@H](CCCN=C(N)N)NC(=O)CNC)C(C)C)C(=O)O`: the ID50 (ng min-1 rat-1) in assay [1] was 100. The Activity in assay [2] worked out at 0%. Further, the pA2 at Angiotensin II receptor is 8.25.
Take `CC[C@H](C)[C@H](NC(=O)[C@H](Cc1ccc(O)cc1)NC(=O)[C@@H](NC(=O)[C@H](CCCN=C(N)N)NC(=O)CNC)C(C)C)C(=O)N[C@@H](Cc1c[nH]cn1)C(=O)N1CCC[C@H]1C(=O)NC(C)(C)C(=O)O`: at Angiotensin II receptor, the pA2 is given as 8.7.
On to `CC[C@H](C)[C@H](NC(=O)[C@@H]1CCCN1C(=O)[C@H](Cc1c[nH]cn1)NC(=O)[C@H](Cc1ccc(O)cc1)NC(=O)[C@H](Cc1ccc(O)cc1)NC(=O)[C@@H](NC(=O)[C@H](CCCN=C(N)N)NC(=O)CNC)C(C)C)C(=O)O`, for which, at Angiotensin II receptor, the pA2 amounted to 9.6.
In assay [2], `CC[C@H](C)[C@H](NC(=O)[C@@H]1CCCN1C(=O)[C@H](Cc1c[nH]cn1)NC(=O)[C@H]([C@@H](C)CC)N(C)C(=O)[C@H](Cc1ccc(O)cc1)NC(=O)[C@@H](NC(=O)[C@H](CCCN=C(N)N)NC(=O)CNC)C(C)C)C(=O)O` yielded an Activity of 0%. At Angiotensin II receptor, this molecule yielded a pA2 of 7.64.
With `CC[C@@H](C)[C@@H](NC(=O)[C@H](Cc1ccc(O)cc1)NC(=O)[C@@H](NC(=O)[C@H](CCCN=C(N)N)NC(=O)CNC)C(C)C)C(=O)N[C@@H](Cc1c[nH]cn1)C(=O)N1CCC[C@H]1C(=O)NC(C)(C)C(=O)O`, the Activity in assay [2] came to 0%.
For the molecule `CC[C@H](C)[C@@H](C(=O)N[C@@H](Cc1c[nH]cn1)C(=O)N1CCC[C@H]1C(=O)N[C@@H](Cc1ccccc1)C(=O)O)N(C)C(=O)[C@H](Cc1ccc(O)cc1)NC(=O)[C@@H](NC(=O)[C@H](CCCN=C(N)N)NC(=O)CNC)C(C)C`, the Activity in assay [2] worked out at 20%.
In assay [1], `CC[C@H](C)[C@H](NC(=O)[C@@H]1CCCN1C(=O)[C@H](Cc1c[nH]cn1)NC(=O)[C@@H](NC(=O)[C@H](Cc1ccc(O)cc1)NC(=O)[C@@H](NC(=O)[C@H](CCCN=C(N)N)NC(=O)CNC)C(C)C)[C@@H](C)CC)C(=O)O` displayed an ID50 (ng min-1 rat-1) of 10. Besides, the Activity in assay [2] came out at 0%.
In assay [1], `CC[C@H](C)[C@H](NC(=O)[C@@H]1CCCN1C(=O)[C@H](Cc1c[nH]cn1)NC(=O)[C@@H]1N(C(=O)[C@H](Cc2ccc(O)cc2)NC(=O)[C@@H](NC(=O)[C@H](CCCN=C(N)N)NC(=O)CNC)C(C)C)CSC1(C)C)C(=O)O` showed an ID50 (ng min-1 rat-1) of 25. The same molecule came in with an Activity in assay [2] of 0%.
Regarding `CC[C@H](C)[C@H](NC(=O)[C@@H]1N(C(=O)[C@H](Cc2c[nH]cn2)NC(=O)[C@@H](NC(=O)[C@H](Cc2ccc(O)cc2)NC(=O)[C@@H](NC(=O)[C@H](CCCN=C(N)N)NC(=O)CNC)C(C)C)[C@@H](C)CC)CSC1(C)C)C(=O)O`, the ID50 (ng min-1 rat-1) in assay [1] was determined as 250. The molecule further registered an Activity in assay [2] of 4%.
Turning to `CC[C@H](C)[C@H](NC(=O)[C@H](Cc1ccc(O)cc1)NC(=O)[C@H](C)N(C)C(=O)[C@H](CCCN=C(N)N)NC(=O)CNC)C(=O)N[C@@H](Cc1c[nH]cn1)C(=O)N1CCC[C@H]1C(=O)N[C@@H](Cc1ccccc1)C(=O)O`, the Activity in assay [2] was 120%.
`CC[C@H](C)[C@H](NC(=O)[C@H]1CSCN1C(=O)[C@H](Cc1c[nH]cn1)NC(=O)[C@@H](NC(=O)[C@H](Cc1ccc(O)cc1)NC(=O)[C@@H](NC(=O)[C@H](CCCN=C(N)N)NC(=O)CNC)C(C)C)[C@@H](C)CC)C(=O)O`: in assay [2], the Activity amounted to 0%.
`CNCC(=O)N[C@@H](CCCN=C(N)N)C(=O)N[C@H](C(=O)N[C@@H](Cc1ccc(O)cc1)C(=O)N1CSC(C)(C)[C@@H]1C(=O)N[C@@H](Cc1c[nH]cn1)C(=O)N1CCC[C@H]1C(=O)N[C@H](Cc1ccccc1)C(=O)O)C(C)C`: the ID50 (ng min-1 rat-1) in assay [1] worked out at 1000. The molecule further yielded an Activity in assay [2] of 0%.
`CC[C@H](C)[C@H](NC(=O)[C@H](Cc1ccc(O)cc1)NC(=O)[C@H](C)NC(=O)[C@H](CCCN=C(N)N)NC(=O)CNC)C(=O)N[C@@H](Cc1c[nH]cn1)C(=O)N1CCC[C@H]1C(=O)N[C@@H](Cc1ccccc1)C(=O)O` (H-[Sar]RAYIHPF-OH) had an Activity in assay [2] of 38%.
With `CC[C@H](C)[C@H](NC(=O)[C@@H]1CCCN1C(=O)[C@H](Cc1c[nH]cn1)NC(=O)[C@@H](NC(=O)[C@H](Cc1ccc(O)cc1)NC(=O)[C@@H]1CCCN1C(=O)[C@H](CCCN=C(N)N)NC(=O)CNC)[C@@H](C)CC)C(=O)O` (H-[Sar]RPYIHPI-OH), the Activity in assay [2] was 1.5%. Moreover, the pA2 at Angiotensin II receptor was found to be 7.17.
As for `CC[C@H](C)[C@H](NC(=O)[C@@H]1CCCN1C(=O)[C@H](Cc1c[nH]cn1)NC(=O)[C@H](C)NC(=O)[C@H](Cc1ccc(O)cc1)NC(=O)[C@@H](NC(=O)[C@H](CCCN=C(N)N)NC(=O)CNC)C(C)C)C(=O)O` (H-[Sar]RVYAHPI-OH), in assay [1], the ID50 (ng min-1 rat-1) is 50. This molecule also yielded an Activity in assay [2] of 0%. On Angiotensin II receptor, the pA2 was found to be 7.5.
On to `CC[C@H](C)[C@H](NC(=O)C(C)(C)NC(=O)[C@H](Cc1c[nH]cn1)NC(=O)[C@@H](NC(=O)[C@H](Cc1ccc(O)cc1)NC(=O)[C@@H](NC(=O)[C@H](CCCN=C(N)N)NC(=O)CNC)C(C)C)[C@@H](C)CC)C(=O)O` (H-[Sar]RVYIH[Aib]I-OH), for which, in assay [1], the ID50 (ng min-1 rat-1) was 60. The molecule also showed an Activity in assay [2] of 0%. This molecule also came in with a pA2 at Angiotensin II receptor of 8.
`CC[C@H](C)[C@H](NC(=O)[C@H]1C[S+]([O-])CN1C(=O)[C@H](Cc1c[nH]cn1)NC(=O)[C@@H](NC(=O)[C@H](Cc1ccc(O)cc1)NC(=O)[C@@H](NC(=O)[C@H](CCCN=C(N)N)NC(=O)CNC)C(C)C)[C@@H](C)CC)C(=O)O` (some centres undefined) (H-[Sar]RVYIH[X2]I-OH) registered a pA2 at Angiotensin II receptor of 6.7.
As for `CNCC(=O)N[C@@H](CCCN=C(N)N)C(=O)N[C@H](C(=O)N[C@@H](Cc1ccc(O)cc1)C(=O)NC1(C(=O)N[C@@H](Cc2c[nH]cn2)C(=O)N2CCC[C@H]2C(=O)N[C@@H](Cc2ccccc2)C(=O)O)CCCC1)C(C)C` (H-[Sar]RVY[Ac5c]HPF-OH), the Activity in assay [2] was found to be 70%.
As to `CC[C@H](C)[C@H](NC(=O)[C@@H]1CCCN1C(=O)[C@H](Cc1c[nH]cn1)NC(=O)[C@@H](NC(=O)[C@H](Cc1ccc(O)cc1)NC(=O)[C@@H](NC(=O)[C@H](CCCN=C(N)N)NC(=O)CNC)C(C)C)C(C)(C)SC)C(=O)O` (H-[Sar]RVY[Pen](Me)HPI-OH), on Angiotensin II receptor, the pA2 amounted to 9.
The molecule `CNCC(=O)N[C@@H](CCCN=C(N)N)C(=O)N(C)[C@@H](C)C(=O)N[C@@H](Cc1ccc(O)cc1)C(=O)N1CSC(C)(C)[C@H]1C(=O)N[C@@H](Cc1c[nH]cn1)C(=O)N1CCC[C@H]1C(=O)NC(C)(C)C(=O)O` (H-[Sar]R[NMeA]Y[Thz(5,5-Me2)]HP[Aib]-OH) showed a pA2 on Angiotensin II receptor of less than 6.
